# Columns and labels:
# Oryctolagus cuniculus [1] = assay: Tested in vivo for hypocholesterolemic activity by measuring its ability to decrease serum total cholesterol, after oral administration of 75 mg/kg body wt. per day in normolipidemic NZW rabbits; assay type: functional
# Summary of the method: (§1)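 NZW rabbits (n = 5 or 6) dosed orally daily for 10 days. Serum total cholesterol reported as % change versus control. For 20 mg/kg, that dose was given on days 11-20 after 10 mg/kg, with the value read on day 20. Error given as SEM.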
# [2] = molecular target: T1, 3-hydroxy-3-methylglutaryl-coenzyme A reductase (Rattus norvegicus, UniProt P51639); assay: In vitro inhibition of HMG-CoA reductase in solubilized rat liver.
# T1 sequence (P51639 whole entry): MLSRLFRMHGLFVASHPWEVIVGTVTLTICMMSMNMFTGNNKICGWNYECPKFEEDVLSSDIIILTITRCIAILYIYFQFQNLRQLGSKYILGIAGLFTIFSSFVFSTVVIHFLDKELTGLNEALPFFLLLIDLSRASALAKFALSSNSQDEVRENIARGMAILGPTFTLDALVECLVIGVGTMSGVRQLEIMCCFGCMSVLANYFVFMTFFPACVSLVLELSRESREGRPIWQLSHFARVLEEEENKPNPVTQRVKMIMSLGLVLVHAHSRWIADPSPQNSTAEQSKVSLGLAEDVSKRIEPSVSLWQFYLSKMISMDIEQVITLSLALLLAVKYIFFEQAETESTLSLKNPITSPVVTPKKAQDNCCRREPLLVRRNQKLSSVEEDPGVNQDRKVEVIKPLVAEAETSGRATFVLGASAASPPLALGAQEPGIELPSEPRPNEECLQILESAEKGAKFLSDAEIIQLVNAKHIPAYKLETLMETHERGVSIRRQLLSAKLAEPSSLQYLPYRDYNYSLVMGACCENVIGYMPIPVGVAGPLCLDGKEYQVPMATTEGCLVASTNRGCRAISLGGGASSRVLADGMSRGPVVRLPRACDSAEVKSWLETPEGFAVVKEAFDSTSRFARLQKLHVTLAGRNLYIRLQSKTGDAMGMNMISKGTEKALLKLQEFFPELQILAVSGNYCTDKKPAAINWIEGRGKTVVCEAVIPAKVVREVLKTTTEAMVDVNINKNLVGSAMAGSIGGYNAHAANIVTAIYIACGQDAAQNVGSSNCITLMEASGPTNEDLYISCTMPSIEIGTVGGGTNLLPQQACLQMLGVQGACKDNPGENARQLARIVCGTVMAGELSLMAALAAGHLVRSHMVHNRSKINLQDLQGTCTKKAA
# Rattus norvegicus [3] = assay: In vivo inhibition of hepatic cholesterol de novo synthesis in rat after oral administration of 5 mg/kg dose; assay type: functional
# Oryctolagus cuniculus [4] = assay: Tested in vivo for hypocholesterolemic activity by measuring its ability to decrease serum total cholesterol, after oral administration of 20 mg/kg body wt. per day in normolipidemic NZW rabbits; assay type: functional; summary of the method: as §1
# Canis familiaris [5] = assay: Tested in vivo for hypocholesterolemic activity by measuring its ability to decrease serum LDL-cholesterol, after oral administration of 10 mg/kg per day for 19 days in male Beagle dogs.
# Oryctolagus cuniculus [6] = assay: Tested in vivo for hypocholesterolemic activity by measuring its ability to decrease serum total cholesterol, after oral administration of 10 mg/kg body wt. per day in normolipidemic NZW rabbits; assay type: functional; summary of the method: as §1
# [7] = molecular target: T2, 3-hydroxy-3-methylglutaryl-coenzyme A reductase (Homo sapiens, UniProt P04035); assay: Inhibition of the incorporation of sodium [14C]acetate into cholesterol in HEP G2 cells.; assay type: functional, cell-based, HepG2
# T2 sequence (P04035 whole entry): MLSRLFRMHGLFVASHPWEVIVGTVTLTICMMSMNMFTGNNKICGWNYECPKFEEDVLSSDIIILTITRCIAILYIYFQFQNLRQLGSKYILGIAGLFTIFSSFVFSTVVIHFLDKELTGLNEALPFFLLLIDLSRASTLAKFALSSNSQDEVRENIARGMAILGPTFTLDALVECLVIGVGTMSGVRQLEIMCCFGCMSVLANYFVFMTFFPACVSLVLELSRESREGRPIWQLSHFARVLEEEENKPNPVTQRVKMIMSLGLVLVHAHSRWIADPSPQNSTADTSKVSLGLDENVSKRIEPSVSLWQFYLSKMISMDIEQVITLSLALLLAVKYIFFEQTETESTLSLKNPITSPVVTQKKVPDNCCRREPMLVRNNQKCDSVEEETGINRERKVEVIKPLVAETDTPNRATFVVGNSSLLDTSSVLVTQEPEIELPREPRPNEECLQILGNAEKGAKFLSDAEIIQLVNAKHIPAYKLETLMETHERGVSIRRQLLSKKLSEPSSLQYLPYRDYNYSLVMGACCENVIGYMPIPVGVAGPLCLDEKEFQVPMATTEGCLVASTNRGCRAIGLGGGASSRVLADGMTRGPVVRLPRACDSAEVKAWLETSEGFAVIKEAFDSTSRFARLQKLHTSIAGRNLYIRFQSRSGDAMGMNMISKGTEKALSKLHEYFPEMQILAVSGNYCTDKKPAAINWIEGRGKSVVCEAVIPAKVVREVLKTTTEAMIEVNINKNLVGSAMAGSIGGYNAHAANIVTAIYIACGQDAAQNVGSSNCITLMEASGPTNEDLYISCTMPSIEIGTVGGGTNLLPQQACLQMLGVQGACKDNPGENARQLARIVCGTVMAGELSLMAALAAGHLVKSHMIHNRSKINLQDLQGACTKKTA
# Rattus norvegicus [8] = assay: Compound was tested for effect on serum VLDL after oral administration of 100 mg/kg in male rats; assay type: functional
# Summary of the method: (§2)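 Male HOE:WISKf (SPF 71) rats, initial body weight over 180 g, n = 10 per group, dosed once daily in the morning by gavage in polyethylene glycol 400 for 7 days; controls received vehicle. Fasted after last dose, bled retroorbitally 24 h later under mild ether. Liver and body weight recorded. Pooled group serum was ultracentrifuged into VLDL (<1.006), LDL (1.006-1.04) and HDL (1.04-1.21). Values are % change versus control.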
# Rattus norvegicus [9] = assay: Compound was tested for effect on serum LDL after oral administration of 100 mg/kg in male rats; assay type: functional; summary of the method: as §2
# Rattus norvegicus [10] = species: Rattus norvegicus; assay: Compound was tested for inhibition of microsomal lipid peroxidation and the potency relative to terbufucine was determined; assay type: functional
# Summary of the method: (§3)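 Rat liver microsomes in 50 mM Tris-HCl pH 7.4 with 100 mM KCl and 6.0 mM MgCl2, final protein 0.4 mg/mL. Peroxidation was started with ADP (2 mM)/FeCl3 (10 μM) plus an NADPH-regenerating system. Incubation 30 min at 37 °C with shaking. Thiobarbituric acid reactive substances were read at 535 nm.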
# Rattus norvegicus [11] = assay: Compound was tested for effect on serum HDL after oral administration of 100 mg/kg in male rats; assay type: functional; summary of the method: as §2
# [12] = molecular target: T3, 3-hydroxy-3-methylglutaryl-coenzyme A reductase (Rattus norvegicus) (UniProt P51639); assay: (§4) Inhibition of HMG-CoA reductase compared to mevinolin.
# T3 sequence (whole entry): T1 sequence (P51639 whole entry)
# Summary of the method: (§5)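 Solubilized, partially purified rat liver HMG-CoA reductase. IC50 from four or five inhibitor concentrations. Relative potency compared IC50 with mevinolin (set to 100), corrected for molecular weight.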
# [13] = molecular target: T4, 3-hydroxy-3-methylglutaryl-coenzyme A reductase (Homo sapiens) (UniProt P04035); assay: as §4; assay type: functional; summary of the method: as §5
# T4 sequence (whole entry): T2 sequence (P04035 whole entry)
# Rattus norvegicus [14] = assay: Compound was tested for effect on body weight after oral administration of 100 mg/kg in male rats.; assay type: functional; summary of the method: as §2
# Rattus norvegicus [15] = assay: Compound was tested for effect on liver weight after oral administration of 100 mg/kg in male rats.; assay type: functional; summary of the method: as §2
# Rattus norvegicus [16] = species: Rattus norvegicus; assay: In vitro inhibition of microsomal lipid peroxidation at 10e-5 M concentration; assay type: functional; summary of the method: as §3
# Sus scrofa [17] = species: Sus scrofa; assay: In vitro inhibition of Cu2+ catalyzed LDL oxidation at 10e-5 M conc.; assay type: functional
# Summary of the method: (§6)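 Porcine plasma LDL isolated by sequential ultracentrifugation (density 1.019-1.063 g/mL), dialysed against PBS pH 7.4, then diluted to 0.1 mg/mL protein. Preincubated 1 h at 37 °C under N2 with compound in ethanol. Oxidised with 5 μM Cu2+ for 2 h at 37 °C in air. Fluorescence read at ex 365/em 430 nm.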
# Canis familiaris [18] = assay: Tested in vivo for hypocholesterolemic activity by measuring its ability to decrease serum LDL-cholesterol, after oral administration of 30 mg/kg per day for 14 days in male Beagle dogs.; assay type: functional, Canis lupus familiaris
# Summary of the method: (§7)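 Male beagle dogs (n = 4) given neat compound in gelatine capsules daily at 3:00 p.m.; controls received empty capsules. After an overnight fast, venous blood was drawn at 8:00 a.m. Serum lipoproteins were separated by ultracentrifugation (densities 1.006/1.063/1.21). LDL-cholesterol reported as % change versus control.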
# Rattus norvegicus [19] = species: Rattus norvegicus; assay: In vitro inhibition of microsomal lipid peroxidation; assay type: functional; summary of the method: as §3
# Sus scrofa [20] = species: Sus scrofa; assay: Compound was tested for inhibition of Cu2+ catalyzed LDL oxidation and the potency relative to terbufucine was determined; assay type: functional; summary of the method: as §6
# Canis familiaris [21] = assay: Tested in vivo for hypocholesterolemic activity by measuring its ability to decrease serum LDL-cholesterol, after oral administration of 5 mg/kg per day for 14 days in male Beagle dogs.; assay type: functional, Canis lupus familiaris; summary of the method: as §7
# Oryctolagus cuniculus [22] = assay: Tested in vivo for hypocholesterolemic activity by measuring its ability to decrease serum total cholesterol, after oral administration of 75 mg/kg body wt. per day in normolipidemic NZW rabbits; Not significantly active; assay type: functional, organism-based; design: dose 75 mg/kg, route oral
# Oryctolagus cuniculus [23] = assay: Tested in vivo for hypocholesterolemic activity by measuring its ability to decrease serum total cholesterol, after oral administration of 75 mg/kg body wt. per day in normolipidemic NZW rabbits; More potent than compound 73; assay type: functional, organism-based; design: dose 75 mg/kg, route oral
# [24] = molecular target: T1, 3-hydroxy-3-methylglutaryl-coenzyme A reductase; assay: In vitro inhibition of solubilized HMG-CoA reductase in rat liver.
# Canis familiaris [25] = assay: Tested in vivo for hypocholesterolemic activity by measuring its ability to decrease serum LDL-cholesterol, after oral administration of 30 mg/kg per day for 21 days in male Beagle dogs.; assay type: functional, Canis lupus familiaris; summary of the method: as §7
# Rattus norvegicus [26] = species: Rattus norvegicus; assay: Potency relative to mevinolin was determined with respect to IC50. […]; assay type: functional
# Canis familiaris [27] = assay: Tested in vivo for hypocholesterolemic activity by measuring its ability to decrease serum LDL-cholesterol, after oral administration of 10 mg/kg per day for 14 days in male Beagle dogs.; assay type: functional, Canis lupus familiaris; summary of the method: as §7
# Oryctolagus cuniculus [28] = assay: Tested in vivo for hypocholesterolemic activity by measuring its ability to decrease serum total cholesterol, after oral administration of 75 mg/kg body wt. per day in normolipidemic NZW rabbits; Very potent; assay type: functional, organism-based; design: dose 75 mg/kg, route oral
# Canis familiaris [29] = assay: Tested in vivo for hypocholesterolemic activity by measuring its ability to decrease serum LDL-cholesterol, after oral administration of 25 mg/kg per day for 14 days in male Beagle dogs.; assay type: functional, Canis lupus familiaris; summary of the method: as §7
smiles,measurement,setting,value
O=C([O-])C[C@H](O)CC(O)COc1c(Cl)cc(Cl)cc1C(c1ccc(F)cc1)c1ccc(F)cc1.[Na+] (stereo in doubt; 11b),Change,Oryctolagus cuniculus [1],-25%
same,IC50,[2],50 nM
CC[C@H](C)C(=O)O[C@H]1C[C@@H](C)C=C2C=C[C@H](C)[C@H](CC[C@@H]3C[C@@H](O)CC(=O)O3)[C@H]21 [LOVASTATIN],Cholesterol,Rattus norvegicus [3],14%
same,Change,Oryctolagus cuniculus [4],-27%
same,Change,Canis familiaris [5],-20%
same,Change,Oryctolagus cuniculus [6],-25%
CC(C)c1cc(SC(C)(C)Sc2cc(-c3ccc(F)cc3)c(OC[C@H](O)C[C@@H](O)CC(=O)[O-])c(C(C)C)c2)cc(-c2ccc(F)cc2)c1OC[C@H](O)C[C@@H](O)CC(=O)[O-].[Na+].[Na+],IC50,[7],> 1000 nM
same,Change,Rattus norvegicus [8],-23%
same,Change,Rattus norvegicus [9],-52%
same,Relative potency,Rattus norvegicus [10],< 0.1
same,Change,Rattus norvegicus [11],9%
same,IC50,[2],10 nM
same,Relative potency,[12],37
same,Relative potency,[13],< 5
same,Change,Rattus norvegicus [14],5%
same,Change,Rattus norvegicus [15],-1%
same,inhibition,Rattus norvegicus [16],< 10%
CC(C)c1cc(Sc2ccc(F)cc2)cc(-c2ccc(F)cc2)c1OCC1C[C@@H](O)CC(=O)O1 (stereo partly drawn),inhibition at 10 µM,Sus scrofa [17],23%
same,Change,Canis familiaris [18],-21%
same,IC50,Rattus norvegicus [19],> 10 µM
same,Relative potency,Sus scrofa [20],<0.1
same,Change,Canis familiaris [21],-9%
CC(C)c1cc(C(C)(C)C)cc(-c2ccc(F)cc2)c1OCC(O)C[C@@H](O)CC(=O)[O-].[Na+] (stereo partly drawn),IC50,[7],> 500 nM
same,IC50,[2],400 nM
same,IC50,Oryctolagus cuniculus [22],Not Active
same,Relative potency,[12],2
same,Relative potency,[13],< 10
CC(C)c1nc(C(C)(C)C)cc(-c2ccc(F)cc2)c1/C=C/[C@@H](O)C[C@@H](O)CC(=O)[O-].[Na+],IC50,Oryctolagus cuniculus [23],More potent than compound 73
same,IC50,[24],1 nM
CC(C)c1cc(-c2ccc(F)cc2)cc(-c2ccc(F)cc2)c1OCC1C[C@@H](O)CC(=O)O1 (stereo partly drawn),Cholesterol,Rattus norvegicus [3],84.5%
same,Change,Canis familiaris [25],3%
same,Change,Oryctolagus cuniculus [4],-34%
same,Change,Oryctolagus cuniculus [6],-28%
same,Relative potency,Rattus norvegicus [26],18
CC(C)c1cc(-c2ccc(F)cc2)c(OCC(O)C[C@@H](O)CC(=O)[O-])c(C(C)C)c1.[Na+] (stereo partly drawn),IC50,[7],30 nM
same,Change,Canis familiaris [27],-10%
same,IC50,[2],2.7 nM
same,Relative potency,[12],300
same,Change,Oryctolagus cuniculus [4],-37%
same,Relative potency,[13],150
same,Change,Oryctolagus cuniculus [6],-32%
same,IC50,Oryctolagus cuniculus [28],Very potent
same,Change,Canis familiaris [29],-21%

# Source: ChEMBL document CHEMBL1125911, “Synthesis and biological activity of new HMG-CoA reductase inhibitors. 3. Lactones of 6-phenoxy-3,5-dihydroxyhexanoic acids” (J Med Chem, 1991)
